Source: PubChem BioAssay
Sampled rows, rich in hits. Any-hit rate of the full collection: about 3.7%.
hERG rescue: hERG (human) protection from proarrhythmic block | 310,000 compounds, 0.51% hits | Q12809 | CHO-hERG, FluxOR thallium flux, dofetilide IC70 present | activation (rescue from dofetilide block), less the hit threshold, % at 10 µM;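 active means activation above the mean of controls blocked by dofetilide plus 5 SD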;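 further: thallium influx through hERG after potassium depolarization seen as dye fluorescence rise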
Target sequence (Q12809 whole entry, looked up): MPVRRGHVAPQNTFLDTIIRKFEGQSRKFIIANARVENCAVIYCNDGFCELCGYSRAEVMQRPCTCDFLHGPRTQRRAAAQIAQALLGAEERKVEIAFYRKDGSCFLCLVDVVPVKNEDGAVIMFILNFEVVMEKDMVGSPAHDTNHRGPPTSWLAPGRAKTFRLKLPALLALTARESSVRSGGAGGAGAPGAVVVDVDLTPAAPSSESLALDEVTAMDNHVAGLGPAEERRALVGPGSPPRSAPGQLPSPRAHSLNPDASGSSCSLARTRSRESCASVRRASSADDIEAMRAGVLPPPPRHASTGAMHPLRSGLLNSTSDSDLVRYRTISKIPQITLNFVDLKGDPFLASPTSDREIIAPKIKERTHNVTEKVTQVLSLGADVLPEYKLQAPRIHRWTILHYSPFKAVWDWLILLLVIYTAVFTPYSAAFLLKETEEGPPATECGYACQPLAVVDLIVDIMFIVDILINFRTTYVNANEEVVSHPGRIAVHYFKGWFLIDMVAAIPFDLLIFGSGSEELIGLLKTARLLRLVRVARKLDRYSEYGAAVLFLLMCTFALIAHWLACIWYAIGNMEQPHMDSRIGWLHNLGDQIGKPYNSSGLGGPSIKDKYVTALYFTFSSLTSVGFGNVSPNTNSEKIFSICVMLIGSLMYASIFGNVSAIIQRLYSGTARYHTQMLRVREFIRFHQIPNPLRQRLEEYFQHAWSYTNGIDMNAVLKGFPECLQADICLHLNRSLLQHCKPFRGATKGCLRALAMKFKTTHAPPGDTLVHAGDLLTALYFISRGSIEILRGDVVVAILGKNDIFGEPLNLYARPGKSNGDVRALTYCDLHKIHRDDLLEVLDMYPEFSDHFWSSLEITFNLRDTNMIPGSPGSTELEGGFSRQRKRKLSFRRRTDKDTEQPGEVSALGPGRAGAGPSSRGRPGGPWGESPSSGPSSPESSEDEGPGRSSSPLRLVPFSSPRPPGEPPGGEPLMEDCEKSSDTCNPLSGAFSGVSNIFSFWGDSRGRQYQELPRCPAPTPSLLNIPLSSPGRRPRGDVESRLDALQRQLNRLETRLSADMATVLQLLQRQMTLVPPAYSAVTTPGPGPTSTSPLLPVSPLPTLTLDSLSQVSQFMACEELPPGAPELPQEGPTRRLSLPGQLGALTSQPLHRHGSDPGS
KCNK3 inh: human KCNK3 channel inhibition, primary screen. O14649. CHO-KCNK3 thallium flux, FluxOR fluorescence; stronger effect = lower value. B-score at 10 µM. 340,000 compounds, 0.84% hits. AID 602410;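 active means B-score under library mean minus 4 SD, starting fluorescence ratio at most library mean plus 5 SD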;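 further: more negative B-score means stronger inhibition of thallium flux through KCNK3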
KCNQ1 inh: blocks the human KCNQ1 potassium channel | 310,000 compounds, 1.3% hits | CHO-K1 KCNQ1, FluxOR thallium flux fluorescence; stronger effect = higher value | B-score at 10 µM | AID 2642 | P51787;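 active means compounds whose thallium flux B-score, printed positive for inhibition, exceeds three library SD while starting fluorescence stays within three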;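 further: channel opened by potassium depolarization with thallium stimulus after 20 min compound exposure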
KCNK9 block: inhibitors of human KCNK9 two-pore domain potassium channel; Q9NPC2; HEK293 KCNK9, FluxOR thallium flux fluorescence; stronger effect = lower value; B-score at 10 µM; 310,000 compounds, 1.2% hits; AID 488922;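 active means ratio B-score over 3 SD below the library mean, with starting fluorescence within 5 SD of its mean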;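 further: negative B-score means less thallium flux so channel inhibition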
KCNQ1 pot: human KCNQ1 channel potentiation or activation; B-score at 10 µM; P51787; CHO-K1 KCNQ1, thallium flux FluxOR fluorescence; stronger effect = higher value; 310,000 compounds, 0.35% hits;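 active means fluorescence ratio B-score, a plate-corrected score, at least three library SD, with initial intensity B-score within 5 SD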
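Doses: Single concentration per compound, DMSO matched to controls | Test system: KCNQ1-transfected CHO-K1 cells | Timing: 90 min dye loading and 20 min compound exposure, both at room temperature | Measured by: Kinetic FluxOR thallium fluorescence, 10-s 1-Hz baseline, 110-s post-stimulus read | Medium: Assay buffer with matched DMSO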
Kir21 inh: Kir2.1 (mouse) channel inhibition; P35561; B-score at 10 µM; 310,000 compounds, 0.85% hits; HEK293-Kir2.1, FluxOR thallium flux fluorescence; stronger effect = lower value;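 active means fluorescence ratio B-score at or below minus 3 SD of library scores, with starting-brightness B-score within 2 SD, cut at about -4.2 in these data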;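 further: channel flux triggered by added potassium and thallium sulfate stimulus; B-score of peak minus minimum fluorescence over baseline after thallium stimulus; more negative B-score means stronger Kir2.1 block with less thallium influx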
Hits are given with their value; . = inactive; / = not tested or not shown.

SMILES	hERG rescue	KCNK3 inh	KCNQ1 inh	KCNK9 block	KCNQ1 pot	Kir21 inh
COc1ccc(S(=O)(=O)NCCSc2ccccc2)cc1OC	.	.	.	.	.	.
COc1ccc(N2C(=O)C3CCCN3C2=O)cc1 (stereo not given)	4.9	.	.	.	.	.
COc1ccc(OC)c(N2CC(O)=C(c3nc4ccccc4s3)C2=N)c1	.	.	.	-6.6	.	.
CCc1ccc(/C=C/C(=O)C2C(=O)c3ccccc3C2=O)cc1	28	.	.	.	28	.
CCOc1ccccc1NC(=O)c1cc(=O)[nH]c2ccc(S(=O)(=O)N3CCOCC3)cc12	/	.	/	/	/	/
COc1cc([N+](=O)[O-])c2nc(C(=O)O)ccc2c1	/	.	/	/	/	/
CCN(C(=O)COC(=O)c1cc(-c2cccc3ccccc23)nc2ccccc12)C1CCS(=O)(=O)C1 (stereo not given)	.	.	.	-7.1	.	.
CC(=O)N1Cc2ccccc2C(C)CC12CCCCC2 (stereo not given)	.	.	.	.	.	-7.3
O=C(c1ccccc1O)N1N=C(c2ccccc2)CC1(O)C(F)(F)F (stereo not given)	.	.	6	.	.	.
C(=C\c1ccccc1)/CSc1nnc(-c2cnccn2)n1Cc1ccco1	.	.	.	.	.	-5.27
CC(=O)/C(=C/N(C)C)C(=O)Nc1ccc(Cl)cc1Cl	.	.	10	.	.	.
CCCCOn1c(C)c(C(=O)OCC)c2c3no[n+]([O-])c3ccc21	.	.	.	.	.	.
CCOC(=O)CNC1CC(=O)N(c2cccc(Cl)c2)C1=O (stereo not given)	5.3	.	.	.	.	.
COC(=O)c1sccc1NC(=S)NCc1ccc(Cl)cc1	14.3	.	.	.	.	.
CCc1ccc2oc(=O)cc(CN(C)Cc3ccccc3)c2c1	.	.	.	.	.	.
COc1ccccc1NC(=O)c1ccc(S(=O)(=O)NCc2ccco2)cc1	.	.	.	.	.	.
COc1cccc(/C=C(\C)C(=O)c2c(C)cc(C)[nH]c2=O)c1OC	.	.	.	.	.	.
COc1ccc(CC(=O)N(Cc2ccccc2)C(C)C)cc1	.	.	.	.	.	-4.3
Cc1cccc(-n2cc(CN3CCN(c4ccccn4)CC3)c(-c3cccc(F)c3)n2)c1	.	.	.	.	.	.
C=CCn1c(Br)nc2c1c(=O)n(C)c(=O)n2C	.	.	.	.	.	.
CCC(=O)c1ccc(OC(=O)C2CCN(C3=NS(=O)(=O)c4ccccc43)CC2)cc1	/	.	/	/	/	/
O=C(/C=C/c1ccncc1)c1cc(Cl)ccc1O	.	.	.	.	.	.
COc1ccc(-c2cnc3n2CCCCC3)cc1	.	.	.	.	.	.
COc1ccc(-n2c(-c3ccc(Cl)cc3)c[n+]3c2CCc2ccccc2-3)cc1	.	.	11	.	.	.
O=C(N/N=C/c1ccccn1)c1sc2ccccc2c1Cl	.	.	.	.	17	.
SMILES	hERG rescue	KCNK3 inh	KCNQ1 inh	KCNK9 block	KCNQ1 pot	Kir21 inh
c1ccc2c(c1)[nH]c1c(N3CCSCC3)ncnc12	/	-9.7	/	/	/	/
Cn1c(=S)c2[nH]c(SCCN3CCCC3)nc2n(C)c1=O	.	.	.	-6.89	.	.
CCOC(=O)c1sc(=NC(=O)/C=C/c2ccccc2)n(C)c1C	.	.	12	.	.	.
CCOC(=O)CSc1ccc(S(=O)(=O)N(C)C2CCCCC2)cc1[N+](=O)[O-]	.	-10.3	.	.	.	.
NC(=O)C12C(=O)NC(=O)C1(C(=O)O)C21CCCC1 (stereo not given)	/	.	/	/	/	/
Cc1ccc(Cl)cc1NC(=O)Cn1nc(-c2cccs2)ccc1=O	.	.	.	.	.	.
O=[N+]([O-])c1cccc(/C=N/Nc2cc(Cl)nc(-c3ccccc3)n2)c1	.	-10	12	.	.	.
COc1cc(/C=N/Nc2ccccc2C(F)(F)F)ccc1O	.	.	.	-6.9	.	.
NC(=Nc1nc(-c2ccccn2)cc2ccccc12)c1ccccn1	/	.	/	/	/	/
COc1ccc(C(=O)/C=C/C(=O)N(CC(=O)NC2CCCCC2)CC2CCCO2)c(O)c1 (stereo not given)	.	.	.	.	.	-5.3
CN(C)S(=O)(=O)c1ccc(NC=O)cc1	.	.	.	.	.	.
Cc1ccccc1NC(=O)CN1C(=O)c2ccccc2C1=O	.	.	.	.	.	.
CNC(=O)c1cc(Oc2ccc(NC(=O)Nc3ccc(Cl)c(C(F)(F)F)c3)cc2)ccn1	/	.	/	/	/	/
COc1ccc(C[C@H]2CN3C(=NC[C@@H]3C(C)C)N2CCNC(=O)c2ccc(C)c(Br)c2)cc1	.	.	.	.	.	-6.5
COc1ccc(/C=C2/SC(c3ccc(C)cc3)=NC2=O)cc1OC	.	.	.	.	.	.
Cc1c(Cc2ccc3c(c2)OCO3)sc(NC(=O)C(C)(C)C)c1C#N	.	.	.	-7.56	.	.
CC1(C)Cc2c(sc3c2c(=N)n(Cc2ccco2)c(=O)n3Cc2ccc(Cl)cc2)CO1	.	.	8	.	.	.
Cc1ccc(Cn2c(=N)n(CC(O)c3ccco3)c3ccccc32)cc1 (stereo not given)	.	.	.	.	.	-5
Cc1ccc(-c2onc3ccc(C(=O)/C=C/N(C)C)cc23)cc1	.	.	.	.	.	.
CCCN(CCC)C1=N/C(=C\c2ccco2)C(=O)N1c1ccccc1	.	.	.	-7.7	.	.
CCN(CC)S(=O)(=O)c1cccc(NC(=O)CN2C(=O)NC3(CCOc4ccccc43)C2=O)c1 (stereo not given)	/	.	/	/	/	/
CCCn1c(=N)n(CC(O)c2ccco2)c2ccccc21 (stereo not given)	.	.	.	.	.	.
CSc1ccccc1NC(=O)Nc1ccc(F)c(Cl)c1	.	.	.	.	.	.
CCC(=O)N(Cc1c(C)nn(-c2ccccc2)c1Cl)c1ccc(Cl)cc1	.	.	6	.	.	.
CCCn1ncc(CN2CCCC(C(=O)c3cccc(OC(C)C)c3)C2)c1C (stereo not given)	.	.	.	.	.	.
C=CCn1c(SCc2cccc3ccccc23)nnc1-c1cccnc1	.	.	.	.	.	-6.44
CC(=O)Nc1ccc(S(=O)(=O)NCC2(N3CCOCC3)CCCCC2)cc1	/	.	/	/	/	/
Cc1nnc(SCC(=O)Nc2nccs2)o1	.	.	.	.	.	.
CC(=O)c1c(C)[nH]c(C(=O)Nc2cccc(C(F)(F)F)c2)c1C	.	.	.	.	7	.
COC(=O)[C@]1(C)N[C@H](CN(C)S(=O)(=O)c2ccc(OC(F)(F)F)cc2)[C@@H]2C(=O)N(C)C(=O)[C@@H]21	/	.	/	/	/	/
